Here are results for 19 molecules from ChEMBL document CHEMBL1156742, “Fluorinated rhodacyanine (SJL-01) possessing high efficacy for visceral leishmaniasis (VL)” (J Med Chem, 2010).

Data set [1] has as its system Leishmania donovani. Put plainly: Antileishmanial activity against Leishmania donovani MHOM/ET/67/HU3 infected in BALB/c mouse at 0.5 mg/kg, iv for 3 days from day 7 postinfection measured after 14 days by Giemsa staining. Format: functional. The method in brief:
(§1)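 Female SPF BALB/c mice (6-8 weeks, ~20 g) infected iv via tail vein on day 0 with 1.5×10^7 hamster-spleen-derived amastigotes. Groups of five mice were treated once daily starting day 7. On day 14 the livers were weighed and Giemsa-stained smears prepared. Amastigotes were counted per 500 liver cells and expressed as amastigotes per liver cell × mg liver. % inhibition was calculated versus untreated mice.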

Data set [2] has as its system Leishmania donovani. Put plainly: Antileishmanial activity against Leishmania donovani MHOM/ET/67/HU3 infected in BALB/c mouse at 1.5 mg/kg, iv for 3 days from day 7 postinfection measured after 14 days by Giemsa staining. The data set is classed as functional. Summed up: as §1
The subject of data set [3] is Leishmania donovani. Put plainly: Antileishmanial activity against Leishmania donovani MHOM/ET/67/L82 amastigotes infected in syrian golden hamster spleen after 72 hrs. Format: functional, organism-based. Summed up:
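Hamster-maintained spleen amastigotes were grown axenically at 37 °C, 5% CO2 in Cunningham SM medium, pH 5.4, with 10% FBS. 10^5 amastigotes per well were exposed to serial drug dilutions for 72 h. Alamar blue (resazurin) was added for 2 h more, and fluorescence read at ex 536/em 588 nm. IC50 was taken from the sigmoidal inhibition curve versus control.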

Data set [4] in a line: Selectivity ratio of IC50 for rat L6 cells to IC50 for Leishmania donovani MHOM/ET/67/L82. The data set is classed as ADME, cell-based. The settings on record: for selectivity ratio: L6 cells, read-out: Ratio IC50; for Ratio IC50: l6. The method in brief: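 Ratio of the L-6 cytotoxicity IC50 to the IC50 against axenic L. donovani amastigotes.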
For a further data set, the system named is L6. Put plainly: Cytotoxicity against rat L6 cells after 72 hrs by Alamar blue assay. The data set is classed as cell-based. Summed up: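 L-6 myoblasts were grown in RPMI 1640 with L-glutamine and 10% FBS at 37 °C, 5% CO2, seeded at 4×10^4 cells/well. After 24 h they were given serial drug dilutions for 72 h. Alamar blue was added for 2 h, and fluorescence read at ex 536/em 588 nm to give IC50.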
(Alamar Blue is a resazurin reagent that responds to reducing activity.)

For data set [5], the system named is Leishmania donovani. Put plainly: Antileishmanial activity against Leishmania donovani MHOM/ET/67/L82 infected in NMRI mouse macrophage assessed as reduction in parasite burden after 4 days by Giemsa staining. The settings on record: MHOM/ET/67/L82, 4 days.
In data set [6] the test system is Leishmania donovani. Put plainly: Antileishmanial activity against Leishmania donovani MHOM/ET/67/HU3 infected in BALB/c mouse at 50 mg/kg, ip for 5 days from day 7 postinfection measured after 14 days by Giemsa staining. The data set is classed as functional. The settings on record: MHOM/ET/67/HU3, ip, route intraperitoneal. Summed up: as §1
Data set [7] has as its system Leishmania donovani. Put plainly: Antileishmanial activity against Leishmania donovani MHOM/ET/67/HU3 infected in BALB/c mouse at 15 mg/kg, sc for 5 days from day 7 postinfection measured after 14 days by Giemsa staining. Format: functional, organism-based. The arrangement: dose 15 mg/kg. Summed up: as §1
The subject of data set [8] is Leishmania donovani. The data set can be described thus: Antileishmanial activity against Leishmania donovani MHOM/ET/67/HU3 infected in BALB/c mouse at 2 mg/kg, iv for 5 days from day 7 postinfection measured after 14 days by Giemsa staining. Format: functional. Summed up: as §1
Data set [9] has as its system Leishmania donovani. The data set can be described thus: Antileishmanial activity against Leishmania donovani MHOM/ET/67/HU3 infected in BALB/c mouse at 50 mg/kg, po for 5 days from day 7 postinfection measured after 14 days by Giemsa staining. Format: functional. Summed up:
as §1

Data set [10] relates to Leishmania donovani. Put plainly: Antileishmanial activity against Leishmania donovani MHOM/ET/67/HU3 infected in BALB/c mouse at 12.5 mg/kg, iv for 5 days from day 7 postinfection measured after 14 days by Giemsa staining. Format: functional. Summed up:
as §1

Data set [11] concerns Leishmania donovani. Put plainly: Antileishmanial activity against Leishmania donovani MHOM/ET/67/HU3 infected in BALB/c mouse at 0.2 mg/kg, iv for 5 days from day 7 postinfection measured after 14 days by Giemsa staining. The data set is classed as functional. The method in brief:
as §1

In data set [12] the test system is Leishmania donovani. Put plainly: Antileishmanial activity against Leishmania donovani MHOM/ET/67/HU3 infected in BALB/c mouse at 4.1 mg/kg, iv for 5 days from day 7 postinfection measured after 14 days by Giemsa staining. The data set is classed as functional. Summed up: as §1
Data set [13] relates to Leishmania donovani. The data set can be described thus: Antileishmanial activity against Leishmania donovani MHOM/ET/67/HU3 infected in BALB/c mouse at 1.3 mg/kg, iv for 5 days from day 7 postinfection measured after 14 days by Giemsa staining. Format: functional. The method in brief: as §1
Setting [14] is: Leishmania donovani, MHOM/ET/67/L82, Spleen, 72 h.

`C[C@@H]1[C@H](O)[C@@H](C)/C=C/C=C/C=C/C=C/C=C/C=C/C=C/[C@H](O[C@@H]2O[C@H](C)[C@@H](O)[C@H](N)[C@@H]2O)C[C@@H]2O[C@](O)(C[C@@H](O)C[C@@H](O)[C@H](O)CC[C@@H](O)C[C@@H](O)CC(=O)O[C@H]1C)C[C@H](O)[C@H]2C(=O)O` [AMPHOTERICIN B]: the inhibition in vivo (as a rule, the drop in the measured response relative to a control, in per cent) at 0.5 mg/kg in the data set with Leishmania donovani [1] amounted to 78.6%. Further, testing at 1.5 mg/kg in the data set on Leishmania donovani [2] gave an inhibition in vivo of 95.5%.
On to `CCn1c(=O)/c(=C2\Sc3ccccc3N2C)s/c1=C\c1cccc[n+]1CC`, for which the IC50 (in general, the concentration that inhibits the measured activity by half) came out at 255 nM in the data set on Leishmania donovani [3] (setting [14]) and 115000 nM in the data set with L6 (Rattus norvegicus, L6, 72 h). The selectivity ratio in [4] was 450.
For the molecule `CCn1c(=O)/c(=C/C=C2\Sc3ccccc3N2C)s/c1=C\c1sc2ccccc2[n+]1C`, the IC50 amounted to 106 nM in the data set with Leishmania donovani [3] (setting [14]) and 7980 nM with L6 (Rattus norvegicus, L6, 72 h). Besides, the selectivity ratio in [4] came to 75.
As for `CCN1C(=O)/C(=C/C=C2\Sc3ccccc3N2C)S/C1=N\c1sc2ccc(Cl)cc2[n+]1C`, the IC50 in the data set on Leishmania donovani [3] (setting [14]) worked out at 28 nM; in the data set with Leishmania donovani [5] it was 80 nM; in the data set with L6 (Rattus norvegicus, L6, 72 h), 21200 nM. Also, the selectivity ratio in data set [4] is 757. The inhibition in vivo at 50 mg/kg in the data set with Leishmania donovani [6] stood at 18.2%.
Turning to `CN1/C(=C/C=c2\s/c(=C\c3sc4ccc(F)cc4[n+]3C)n(CCO)c2=O)Sc2ccccc21`, the IC50 was 11600 nM in the data set with Leishmania donovani [3] (setting [14]) and more than 169000 nM in the data set with L6 (Rattus norvegicus, L6, 72 h). In addition, the selectivity ratio in data set [4] was more than 15.
On to `CCCCN1C=CC=c2o/c(=C/C=c3\s/c(=C\c4sc5ccccc5[n+]4CC)n(CCC)c3=O)nc21`, for which the IC50 was found to be 21 nM with Leishmania donovani [3] (setting [14]) and 2070 nM in the data set with L6 (Rattus norvegicus, L6, 72 h). The selectivity ratio in data set [4] was determined as 99.
As for `CCn1c(=O)/c(=C/N=c2\sc(C)cn2C)s/c1=C\c1sc2ccc(F)cc2[n+]1C`, the IC50 in the data set on Leishmania donovani [3] (setting [14]) was 118 nM; in the data set on L6 (Rattus norvegicus, L6, 72 h) it was 10400 nM. Also, in [4], the selectivity ratio was determined as 88.
For “D-gluconic acid, 2,4:2',4'-O-[oxybis-oxidostibylidyne]bis-, trisodium salt, nonahydrate”, the inhibition (in general, the share of the control response that was lost under treatment) in the data set on Leishmania donovani [7] was determined as 62%.
As for `CCn1c(=O)/c(=C/C=C2\Sc3ccccc3N2C)s/c1=C\c1sc2ccc(F)cc2[n+]1C.CS(=O)(=O)[O-]`, the inhibition in vivo at 2 mg/kg in the data set on Leishmania donovani [8] was found to be 46.4%. Also, the results for the half-maximal inhibitory concentration (IC50) in the data set on Leishmania donovani [3] and with L6 (l6) were 20 nM and 84500 nM, respectively. In data set [4], the “Ratio IC50” value was determined as 4225. Also, testing at 50 mg/kg in the data set on Leishmania donovani [9] gave an inhibition in vivo of 28%.
As to `CCn1c(=O)/c(=C/N=c2\scc(C)n2C)s/c1=C\c1sc2ccc(F)cc2[n+]1C`, the IC50 in the data set with Leishmania donovani [3] (setting [14]) was determined as 182 nM; in the data set on L6 (Rattus norvegicus, L6, 72 h), 16500 nM. Also, the selectivity ratio in data set [4] was determined as 91.
The like results for `CCCN1C=CC=c2o/c(=C/C=c3\s/c(=C\c4sc5ccccc5[n+]4C)n(CC)c3=O)nc21` were, in that order, 690 nM, 1440 nM and 2.
On to `CCCCCCCCCCCCCCCCOP(=O)([O-])OCC[N+](C)(C)C` [MILTEFOSINE], for which the IC50 in the data set on Leishmania donovani [3] (setting [14]) was 430 nM; with Leishmania donovani [5] it was 811 nM.
For `CCN1C(=O)/C(=C/C=C2\Sc3ccccc3N2C)S/C1=N\c1sc2ccccc2[n+]1C`, the IC50 with Leishmania donovani [3] (setting [14]) came out at 52 nM; with Leishmania donovani [5], 4690 nM; with L6 (Rattus norvegicus, L6, 72 h), 156000 nM. In addition, in data set [4], the selectivity ratio turned out to be 2990.
With `CCn1c(=O)/c(=C/N=c2\ccccn2C)s/c1=C\c1sc2ccc(F)cc2[n+]1C`, the IC50 in the data set on Leishmania donovani [3] (setting [14]) worked out at 2020 nM; in the data set with L6 (Rattus norvegicus, L6, 72 h) it was 31700 nM. Also, the selectivity ratio in data set [4] worked out at 16.
Consider `CCn1c(=O)/c(=C/N=c2n(C)c3ccccc3n2C)s/c1=C\c1sc2ccc(F)cc2[n+]1C`, for which the IC50 worked out at 129 nM in the data set on Leishmania donovani [3] (setting [14]) and 80900 nM with L6 (Rattus norvegicus, L6, 72 h). The selectivity ratio in data set [4] amounted to 627.
On to `CCn1c(=O)/c(=C/C=c2\nc3c(o2)=CC=CN3C)s/c1=C\c1sc2ccc(F)cc2[n+]1C`, for which the IC50 with Leishmania donovani [3] (setting [14]) came out at 1040 nM; with L6 (Rattus norvegicus, L6, 72 h) it was 28500 nM. The selectivity ratio in [4] came to 27.
Turning to `CCn1c(=O)/c(=C/C=c2\nc3c(o2)=CC=CN3C)s/c1=C\c1sc2ccccc2[n+]1C`, the IC50 in the data set with Leishmania donovani [3] (setting [14]) was found to be 677 nM; with L6 (Rattus norvegicus, L6, 72 h), 27200 nM. Moreover, the selectivity ratio in data set [4] stood at 40.
As to `CCn1c(=O)/c(=C/C=C2\Sc3ccccc3N2C)s/c1=C\c1sc2ccc(F)cc2[n+]1C.[Cl-]`, the IC50 in the data set on Leishmania donovani [3] is 11 nM; in the data set with Leishmania donovani [5], 353 nM; with L6 (l6) it was more than 174000 nM. Also, the “Ratio IC50” value in data set [4] is listed as more than 15000. This molecule returned an inhibition in vivo at 12.5 mg/kg in the data set with Leishmania donovani [10] of 95.4%. This molecule came in with an inhibition in vivo at 0.2 mg/kg with Leishmania donovani [11] of 16.1%. This molecule also gave an inhibition in vivo at 50 mg/kg in the data set with Leishmania donovani [6] of 31.4%. For the same molecule, the inhibition in vivo at 4.1 mg/kg in the data set on Leishmania donovani [12] is 97.2%. Further, in the data set on Leishmania donovani [13], testing at 1.3 mg/kg gave an inhibition in vivo of 94.9%.
`CCn1c(=O)/c(=C/C=C2\Sc3ccccc3N2C)s/c1=C\c1sc2ccc(F)cc2[n+]1C.O=C([O-])/C=C\C(=O)O`: the IC50 worked out at 25 nM with Leishmania donovani [3] and 71700 nM in the data set with L6 (l6). Besides, the “Ratio IC50” value in data set [4] turned out to be 2870.
